In brackets after ≈: the same amount, converted by molar mass. Activity calls are given as the source filed them. The calls are words filed in the database; no cut-off is given here.
Columns and labels:
Hepatitis C virus [1] = assay: Antiviral activity against HCV1a infected in clone A and ET-lunet cells assessed as inhibition of viral replication after 4 days by RT-PCR analysis; format: functional, organism-based, Hepacivirus hominis; settings: subtype 1a, 96 h
Outline: (§1)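 Run in HCV genotype 1a and 1b replicon cells; each reported value is the mean of n = 2 independent determinations.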

[2] = Cytotoxicity against human HepG2 cells after 8 days by MTS assay; format: cell-based
[3] = Cytotoxicity against human CEM cells after 8 days by MTS assay; format: cell-based; settings: CEM cells (CCRF-CEM)
[4] = Cytotoxicity against human HuH7 cells after 8 days by MTS assay; format: cell-based, Huh-7
Hepatitis C virus [5] = assay: Antiviral activity against HCV1b infected in clone A and ET-lunet cells assessed as inhibition of viral replication after 4 days by RT-PCR analysis; format: functional, organism-based, Hepacivirus hominis; settings: genotype 1b, 96 h; outline: as §1
[6] = Cytotoxicity against human BxPC3 cells after 8 days by MTS assay; format: cell-based, BXPC-3
Hepatitis C virus [7] = assay: Antiviral activity against HCV2 assessed as inhibition of viral replication; format: functional, organism-based; settings: Hepacivirus hominis; type 2
Cytochrome P450 2D6 = Cytochrome P450 2D6 (Homo sapiens, UniProt P10635); assay: Inhibition of CYP2D6 (unknown origin) up to 10 uM; format: ADME
Cytochrome P450 2D6, sequence (P10635 whole entry): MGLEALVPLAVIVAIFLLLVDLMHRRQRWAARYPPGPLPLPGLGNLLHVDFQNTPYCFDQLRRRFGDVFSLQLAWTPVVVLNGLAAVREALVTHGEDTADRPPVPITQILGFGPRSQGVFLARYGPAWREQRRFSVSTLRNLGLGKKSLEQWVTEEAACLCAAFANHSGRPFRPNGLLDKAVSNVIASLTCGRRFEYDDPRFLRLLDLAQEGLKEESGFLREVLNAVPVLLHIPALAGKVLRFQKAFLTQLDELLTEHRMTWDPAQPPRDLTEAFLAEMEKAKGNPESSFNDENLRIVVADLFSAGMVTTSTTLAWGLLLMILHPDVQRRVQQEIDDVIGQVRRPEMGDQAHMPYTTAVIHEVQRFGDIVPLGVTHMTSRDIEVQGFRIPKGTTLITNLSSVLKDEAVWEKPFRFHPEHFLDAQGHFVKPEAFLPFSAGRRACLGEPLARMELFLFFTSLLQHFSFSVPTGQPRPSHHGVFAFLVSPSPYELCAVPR

Cytochrome P450 2C9 = Cytochrome P450 2C9 (Homo sapiens, UniProt P11712); assay: Inhibition of CYP2C9 (unknown origin) up to 10 uM; format: ADME
Cytochrome P450 2C9, sequence (P11712 whole entry): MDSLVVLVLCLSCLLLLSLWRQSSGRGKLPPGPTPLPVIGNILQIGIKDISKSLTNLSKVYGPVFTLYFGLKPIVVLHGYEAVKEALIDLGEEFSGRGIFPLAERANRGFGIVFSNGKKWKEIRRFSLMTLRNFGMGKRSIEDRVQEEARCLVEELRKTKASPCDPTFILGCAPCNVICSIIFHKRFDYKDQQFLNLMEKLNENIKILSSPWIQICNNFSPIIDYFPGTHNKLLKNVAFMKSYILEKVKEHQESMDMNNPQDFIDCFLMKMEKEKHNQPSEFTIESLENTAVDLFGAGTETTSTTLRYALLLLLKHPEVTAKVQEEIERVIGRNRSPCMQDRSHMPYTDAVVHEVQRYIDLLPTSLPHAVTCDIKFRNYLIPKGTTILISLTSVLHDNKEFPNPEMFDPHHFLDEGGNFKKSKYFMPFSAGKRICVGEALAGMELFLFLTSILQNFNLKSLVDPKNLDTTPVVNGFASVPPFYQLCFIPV

[8] = Solubility of the compound at pH 4; format: physicochemical; settings: buffer
Cytochrome P450 1A2 = biological target: T1, Cytochrome P450 1A2 (Homo sapiens, UniProt P05177); assay: Inhibition of CYP1A2 (unknown origin) up to 10 uM; format: ADME
T1 sequence (P05177 whole entry): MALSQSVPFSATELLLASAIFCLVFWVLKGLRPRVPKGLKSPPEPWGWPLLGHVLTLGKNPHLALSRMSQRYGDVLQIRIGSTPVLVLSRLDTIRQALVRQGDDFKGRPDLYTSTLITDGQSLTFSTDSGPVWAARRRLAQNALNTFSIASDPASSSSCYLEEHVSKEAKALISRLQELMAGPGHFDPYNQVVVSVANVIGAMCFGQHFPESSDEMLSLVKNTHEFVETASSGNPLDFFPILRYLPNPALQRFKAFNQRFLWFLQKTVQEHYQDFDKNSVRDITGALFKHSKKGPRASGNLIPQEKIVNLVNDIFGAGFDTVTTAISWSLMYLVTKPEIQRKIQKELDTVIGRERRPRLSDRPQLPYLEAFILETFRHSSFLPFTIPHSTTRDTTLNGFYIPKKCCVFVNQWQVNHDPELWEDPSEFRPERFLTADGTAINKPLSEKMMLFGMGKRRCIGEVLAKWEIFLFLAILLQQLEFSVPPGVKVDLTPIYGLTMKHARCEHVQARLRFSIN

[9] = Half life in human liver microsomes; format: ADME
Cytochrome P450 3A4 = Cytochrome P450 3A4 (Homo sapiens, UniProt P08684); assay: Inhibition of CYP3A4 (unknown origin) up to 10 uM; format: ADME
Cytochrome P450 3A4, sequence (P08684 whole entry): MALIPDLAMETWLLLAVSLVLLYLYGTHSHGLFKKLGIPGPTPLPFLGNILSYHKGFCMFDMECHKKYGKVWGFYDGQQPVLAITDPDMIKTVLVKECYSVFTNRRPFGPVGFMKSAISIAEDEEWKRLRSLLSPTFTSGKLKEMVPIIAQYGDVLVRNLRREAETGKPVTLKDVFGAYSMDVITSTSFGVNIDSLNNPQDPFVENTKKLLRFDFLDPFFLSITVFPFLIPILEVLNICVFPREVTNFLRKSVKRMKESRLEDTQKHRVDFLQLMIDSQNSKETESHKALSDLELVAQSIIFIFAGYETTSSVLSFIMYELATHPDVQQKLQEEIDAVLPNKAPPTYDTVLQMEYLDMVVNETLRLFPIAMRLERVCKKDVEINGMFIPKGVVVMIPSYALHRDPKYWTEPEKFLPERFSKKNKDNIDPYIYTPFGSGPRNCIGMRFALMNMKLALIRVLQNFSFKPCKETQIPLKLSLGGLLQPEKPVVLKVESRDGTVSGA

[10] = Solubility of the compound at pH 7.4; format: physicochemical; settings: buffer
Hepatitis C virus [11] = assay: Antiviral activity against HCV1b infected in clone A and ET-lunet cells assessed as inhibition of viral replication up to 20 uM after 4 days by RT-PCR analysis; format: functional, organism-based; settings: Hepacivirus hominis, genotype 1b
Hepatitis C virus [12] = assay: Antiviral activity against HCV1a infected in clone A and ET-lunet cells assessed as inhibition of viral replication up to 20 uM after 4 days by RT-PCR analysis; format: functional, organism-based; settings: Hepacivirus hominis, subtype 1a

`CC(C)C[C@H]1CN(C(=O)[C@@H]2C[C@H]2c2ccccc2)[C@@H](CC(C)C)C(=O)N1` gave an EC90 (Hepatitis C virus [1]) of 1 µM, a CC50 at 192 h [2] of 40 µM and a CC50 at 192 h [3] of 40 µM. For the same molecule, the CC50 at 192 h [4] was 40 µM, the EC90 (Hepatitis C virus [5]) was 0.8 µM and the CC50 at 192 h [6] was 40 µM.
In the case of `CC(C)C[C@H]1C(=O)N[C@@H](c2cccs2)CN1C(=O)c1cc(-c2ccc(F)cc2)on1`, the inhibition (Hepatitis C virus [7]) is reported as “inactive”, the EC90 (Hepatitis C virus [1]) is reported as 0.022 µM and the EC90 (Hepatitis C virus [5]) is reported as 0.006 µM. The “inhibition (INH)” value (Cytochrome P450 2D6) was “Not Active”, the “inhibition (INH)” value (Cytochrome P450 2C9) was “Not Active” and the solubility [8] was 0.2 µg/mL (≈ 0.468 µM). The “inhibition (INH)” value (Cytochrome P450 1A2) was “Not Active”, the half-life [9] was 2 h and the “inhibition (INH)” value (Cytochrome P450 3A4) was “Not Active”. For the same molecule, the solubility [10] was 0.2 µg/mL (≈ 0.468 µM).
In the case of `CC(C)C[C@H]1CN(C(=O)[C@H]2C[C@@H]2c2ccccc2)[C@@H](CC(C)C)C(=O)N1`, the EC90 (Hepatitis C virus [1]) is reported as over 10 µM, the inhibition (Hepatitis C virus [11]) is reported as “inactive” and the EC90 (Hepatitis C virus [5]) is reported as over 10 µM. The inhibition (Hepatitis C virus [12]) was “inactive”.
With `CC(C)C[C@H]1C(=O)N[C@@H](c2cnco2)CN1C(=O)c1cc(-c2ccc(F)cc2)on1` the inhibition (Hepatitis C virus [7]) was “inactive”, the EC90 (Hepatitis C virus [1]) was 0.016 µM and the EC90 (Hepatitis C virus [5]) was 0.07 µM. For the same molecule, the “inhibition (INH)” value (Cytochrome P450 2D6) was “Not Active”, the “inhibition (INH)” value (Cytochrome P450 2C9) was “Not Active” and the solubility [8] was 147 µg/mL (≈ 356 µM). For the same molecule, the “inhibition (INH)” value (Cytochrome P450 1A2) was “Not Active”, the half-life [9] was 0.667 h and the “inhibition (INH)” value (Cytochrome P450 3A4) was “Not Active”. It also gave a solubility [10] of 151 µg/mL (≈ 366 µM).

From ChEMBL document CHEMBL3120066, “Discovery of a novel class of potent HCV NS4B inhibitors: SAR studies on piperazinone derivatives” (J Med Chem, 2014)
